# High-throughput results from PubChem BioAssay.
# In the library only some 4.1% were active in any assay of this set; here they are far more common.
# Cl transport mod = modulators of human KCC2 chloride dependent transport; Q9H2X9; KCC2 cells, thallium flux FluoZin-2 fluorescence; B-score of Tl+ flux slope (higher = more flux/activation; lower = inhibition) at 10 µM; 2.2% of 190,000 active;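 active = thallium flux slope and its plate-corrected score both differing from the plate sample mean at a set confidence after two filtering rounds, in either direction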;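 note: slope of fluorescence scaled to starting intensity during 10 to 20 s after thallium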
# hERG rescue = hERG (human) protection from proarrhythmic block. CHO-hERG, FluxOR thallium flux, dofetilide IC70 present. Q12809. activation (rescue from dofetilide block), less the hit threshold, % at 10 µM. 0.51% of 310,000 active;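 active = activation above the mean of controls blocked by dofetilide plus 5 SD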;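 note: thallium influx through hERG after potassium depolarization seen as dye fluorescence rise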
# KCNQ1 inh = blocks the human KCNQ1 potassium channel | AID 2642 | B-score at 10 µM | 1.3% of 310,000 active | P51787 | CHO-K1 KCNQ1, FluxOR thallium flux fluorescence; active compounds read high;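 active = compounds whose thallium flux B-score, printed positive for inhibition, exceeds three library SD while starting fluorescence stays within three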;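 note: channel opened by potassium depolarization with thallium stimulus after 20 min compound exposure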
# Target sequence (P51787 whole entry, looked up): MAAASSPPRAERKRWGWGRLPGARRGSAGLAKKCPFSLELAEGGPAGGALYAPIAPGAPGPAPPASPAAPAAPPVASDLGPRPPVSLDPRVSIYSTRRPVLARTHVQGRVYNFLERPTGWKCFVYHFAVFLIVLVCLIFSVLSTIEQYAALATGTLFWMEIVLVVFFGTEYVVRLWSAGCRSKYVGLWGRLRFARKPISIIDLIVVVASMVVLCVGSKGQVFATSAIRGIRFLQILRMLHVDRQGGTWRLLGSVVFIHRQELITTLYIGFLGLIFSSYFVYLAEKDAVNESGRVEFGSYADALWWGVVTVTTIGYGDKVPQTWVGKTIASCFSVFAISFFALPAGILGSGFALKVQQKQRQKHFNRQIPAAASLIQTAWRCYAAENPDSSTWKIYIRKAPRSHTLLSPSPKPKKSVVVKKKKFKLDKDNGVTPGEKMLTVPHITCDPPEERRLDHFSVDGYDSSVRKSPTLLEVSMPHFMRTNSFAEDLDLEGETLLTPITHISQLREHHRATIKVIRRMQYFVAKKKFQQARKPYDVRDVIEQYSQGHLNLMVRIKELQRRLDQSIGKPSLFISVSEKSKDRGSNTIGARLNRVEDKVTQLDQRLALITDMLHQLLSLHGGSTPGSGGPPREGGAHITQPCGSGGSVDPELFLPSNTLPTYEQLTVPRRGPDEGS
# KCNQ1 pot = potentiates or activates the human KCNQ1 potassium channel. CHO-K1 KCNQ1, thallium flux FluxOR fluorescence; active compounds read high. P51787. B-score at 10 µM. 0.35% of 310,000 active;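 active = fluorescence ratio B-score, a plate-corrected score, at least three library SD, with initial intensity B-score within 5 SD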
#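 Assay system: CHO-K1 cells stably expressing KCNQ1; Medium: assay buffer with matched DMSO; Also added: K+/Tl+ depolarizing stimulus; Dosing: single dose; Timing: dye 90 min, compound 20 min, room temperature; Measured by: kinetic FluxOR thallium fluorescence, 10-s 1-Hz baseline, 110-s post-stimulus read; Read-out: peak-minus-minimum fluorescence over initial fluorescence, negative-control normalized, B-scored.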
# KCNK3 block = human KCNK3 channel inhibition, primary screen; B-score at 10 µM; CHO-KCNK3 thallium flux, FluxOR fluorescence; active compounds read low; 0.84% of 340,000 active;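 active = B-score under library mean minus 4 SD, starting fluorescence ratio at most library mean plus 5 SD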;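 note: more negative B-score means stronger inhibition of thallium flux through KCNK3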
# KCNK9 block = inhibitors of human KCNK9 two-pore domain potassium channel. HEK293 KCNK9, FluxOR thallium flux fluorescence; active compounds read low. B-score at 10 µM. 1.2% of 310,000 active;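 active = ratio B-score over 3 SD below the library mean, with starting fluorescence within 5 SD of its mean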;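 note: negative B-score means less thallium flux so channel inhibition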
# KCC2 secondary = KCC2 (human) modulation, secondary assay | shares compounds with Cl transport mod | HEK293-KCC2, thallium flux, FluoZin2 fluorescence; active compounds read high | normalised thallium flux (F/F0 slope) at 10 µM | 15% of 3,700 active;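 active = thallium flux slope above the same plate's solvent-only control mean plus 3 SD; inconclusive = the two replicate wells disagree; inactive = no significant difference from solvent-only control wells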
# KCC2 bumet counter = thallium flux persisting under bumetanide in KCC2 cells, counter-screen secondary assay; normalized thallium flux at 10 µM; shares compounds with Cl transport mod; HEK293-KCC2 + bumetanide/ouabain, thallium flux FluoZin2; active compounds read high; AID 1714; 49% of 3,700 active;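 active = thallium entry rate above the same plate's blocked-transporter control wells by more than 3 SD; inconclusive = the two repeat wells disagree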;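 note: raw slope of fluorescence over initial fluorescence between 10 and 20 s after thallium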
# KCC2 secondary2 = KCC2 (human) modulation, second secondary assay. normalized thallium flux at 10 µM. 23% of 3,700 active. HEK293-KCC2, thallium flux FluoZin2 fluorescence; actives lie on both sides; F/F0 rise rate, 10–20 s post-thallium. shares compounds with Cl transport mod;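 active = thallium flux slope more than 3 SD above or below the plate's solvent-only control mean, mostly below; inconclusive = the two repeat wells disagreed; inactive = no significant shift from solvent-only controls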;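 note: raw slope with 0.1% DMSO as baseline and bumetanide as block control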
# HEK293 Tl flux = parental HEK flux effect, counter-screen; shares compounds with Cl transport mod; HEK293 parental cells, thallium flux FluoZin2, ouabain; baseline-ratio fluorescence slope, 10–20 s after thallium; thallium flux rate (normalised fluorescence) at 10 µM; 46% of 3,700 active; AID 1716;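 active = thallium flux rate significantly above the same plate's solvent-only control wells, beyond their mean plus 3 SD; inconclusive = the two replicate wells gave conflicting results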
# KCC2 retest ouab = modulates human KCC2 on retest with ouabain; raw Tl+ flux slope (below DMSO = inhibition, above = activation) at 10 µM; HEK293-KCC2, thallium flux FluoZin2 fluorescence; bidirectional: low = inhibitor, high = activator; 48% of 3,700 active; shares compounds with Cl transport mod; AID 1717;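 active = thallium flux slope beyond 3 SD from same-plate DMSO control mean in most replicates, usually higher, sometimes lower; inconclusive = repeat tests gave conflicting results; inactive = no significant difference from controls in most replicates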;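 note: slope of initial-normalized fluorescence between seconds 10 and 20 after thallium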
# HEK counter2 = acts in parental HEK cells, second KCC2 counter-screen; shares compounds with Cl transport mod; HEK293 parental, thallium flux FluoZin-2 fluorescence slope; thallium flux slope at 10 µM; 33% of 3,700 active;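 active = thallium flux slope above the same plate's solvent-control mean plus 3 SD in both duplicate wells; inconclusive = duplicate wells that disagreed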;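 note: run without ouabain in cells lacking the KCC2 cotransporter; slope of fluorescence scaled to its starting value between 10 and 20 s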
# Starred values were filed as active, the others as inactive; i = inactive; ? = inconclusive; / = not tested or not shown.
SMILES,Cl transport mod,hERG rescue,KCNQ1 inh,KCNQ1 pot,KCNK3 block,KCNK9 block,KCC2 secondary,KCC2 bumet counter,KCC2 secondary2,HEK293 Tl flux,KCC2 retest ouab,HEK counter2
O=C(CC(Cc1ccccc1)c1ccco1)NC1CCCCC1 (stereo not drawn),/,-7,i,i,i,i,0.011,0.0063,0.028*,0.0077,0.013*,0.01
S=C(N/N=C/c1ccc(Cl)c(Cl)c1)Nc1ccccc1Cl,3.9*,-4,i,i,i,i,0.011,0.03*,0.035,0.016*,0.032*,0.012*
COc1cc(C(=S)N2CCOCC2)cc(OC)c1OC(=O)Cc1ccc(F)cc1,-4.3*,-7,i,i,i,i,0.0092,0.0069,0.028*,0.0039,0.016*,0.011
CCc1ccc(NC(=O)CCn2c(=O)oc3ccccc32)cc1,/,-4,i,i,i,i,0.0072,0.004,0.028,0.0071,?,0.0095
Ic1ccc(N2CCN(Cc3c[nH]c4ncccc34)CC2)cc1,/,/,/,/,i,/,/,/,/,/,/,/
O=C(Nc1ccc2oc(-c3ccccc3)nc2c1)c1ccc2c(c1)OCCO2,-3*,-22,i,i,i,i,0.0079,0.0068,0.029,0.007,0.035*,?
CC(C)CC(=O)N1CCN(C(=O)c2ccc(-c3ccccc3)cc2)CC1,/,-4,i,i,i,i,/,/,/,/,/,/
COc1ccc(/C=c2\s/c(=C/C(=O)c3ccc(C)cc3)[nH]c2=O)cc1OC,0.62,-4,i,i,i,i,/,/,/,/,/,/
CC(C)Cn1c(SCC(=O)NC(=O)Nc2ccc3c(c2)OCCO3)nc2ccccc2c1=O,17*,-10,i,i,i,i,0.014*,0.044*,0.034,?,0.039*,?
O=C(NNC(=O)C1CC1)c1ccccc1[N+](=O)[O-],/,-10,i,i,i,i,/,/,/,/,/,/
CCOc1ccccc1C1CC(c2ccc(F)cc2)Nc2nc(N)nn21 (stereo not drawn),-3.4*,-5,i,i,i,i,0.0061,0.0051,0.027,0.0078,0.017,0.011
S=c1[nH]nc(-c2ccco2)n1/N=C/c1c(Cl)cccc1Cl,1.9,-9,i,i,i,i,/,/,/,/,/,/
O=C(CC(c1ccccc1)c1ccccc1O)NCc1ccco1 (stereo not drawn),/,-9,i,i,i,i,/,/,/,/,/,/
C/C(=N\NC(=S)Nc1ccc(C)c(C)c1)c1ccc(N2CCOCC2)cc1,5*,-7,i,i,i,i,0.011,0.033*,0.032,0.015*,0.023,0.011
NC(=O)COC(=O)/C=C/c1cccc(Br)c1,-7.7*,-2,i,i,i,i,0.0092,0.0064,0.033,0.0079,0.021,0.01
CN(CC(=O)N1CCN(Cc2ccccc2)CC1)S(=O)(=O)c1cccc2nsnc12,-3.2*,1,i,i,i,i,0.0065,0.0044,0.02*,0.0069,0.013*,0.01
O=C(COC(=O)c1cc[n+]([O-])cc1)NC(=O)c1ccc(OC(F)F)cc1,/,/,/,/,i,/,/,/,/,/,/,/
CN(C(=S)NC(=O)c1ccc(Br)o1)c1ccccc1,7.7*,-1,i,i,i,i,0.0065,0.02*,0.04*,0.02*,0.031*,0.023*
C[C@@H]1CC=C[C@H]2[C@H]1C(=O)N(Cc1ccccc1)[C@H]2c1ccc(F)c(/C=C/c2ccccc2)c1,1.5,-7,i,i,i,i,/,/,/,/,/,/
COc1ccc(C2CC(=O)C=C(NC3CCCC3)C2)cc1 (stereo not drawn),0.6,-9,i,i,i,i,/,/,/,/,/,/
O=C1CS/C(=C/C(=O)c2cccc(Cl)c2)N1,6.8*,-2,i,i,i,i,?,0.024*,0.03,0.011*,0.051*,0.011*
O=Cc1ccc(-c2cccs2)s1,/,/,/,/,i,/,/,/,/,/,/,/
COc1ccc(OCC(=O)NC(=S)NNC(=O)COc2ccc(Br)cc2Cl)cc1,13*,-7,i,i,i,i,0.011,0.026*,0.033,0.019*,0.026,0.013*
O=C(CN1c2cccc3cccc(c23)S1(=O)=O)Nc1ccccc1F,/,-3,i,i,i,i,/,/,/,/,/,/
COc1ccccc1-c1nnc2sc(COc3ccc(F)cc3)nn12,-3.9*,-10,i,i,i,i,0.0066,0.0048,?,0.0059*,0.015*,?
SMILES,Cl transport mod,hERG rescue,KCNQ1 inh,KCNQ1 pot,KCNK3 block,KCNK9 block,KCC2 secondary,KCC2 bumet counter,KCC2 secondary2,HEK293 Tl flux,KCC2 retest ouab,HEK counter2
Cc1cc(OCc2cc(C(=O)N(Cc3nccn3C)C(C)C)no2)cc(C)c1Cl,/,-20,i,i,i,i,/,/,/,/,/,/
COc1ccc(N(C)S(=O)(=O)c2cccc(C(=O)OCC(=O)c3c(N)n(C)c(=O)n(C)c3=O)c2)cc1,/,/,/,/,i,/,/,/,/,/,/,/
Cc1cccc(-n2c(SCC(=O)NCC3CCCO3)nc3ccccc3c2=O)c1C (stereo not drawn),/,/,/,/,i,/,/,/,/,/,/,/
CCc1noc(C)c1C(=O)N(C)CC(=O)Nc1ccc(F)c(F)c1F,/,-4,i,i,i,i,/,/,/,/,/,/
O=C(c1ccc2nccnc2c1)N1CCN(c2ccccc2)CC1,/,-5,i,i,i,i,/,/,/,/,/,/
O=C(NC(=S)Nc1cccc([N+](=O)[O-])c1)c1ccco1,28*,0,i,i,i,i,0.022*,0.079*,?,?,0.062*,0.025*
O=c1c2sccc2[nH]c(=S)n1Cc1ccccc1,68*,-2,i,i,i,i,0.0088,0.11*,0.084*,0.086*,0.094*,0.079*
